Experimental data from PubChem BioAssay AID588487 (The Scripps Research Institute Molecular Screening Center, 2011).
Active and inactive are the calls of the source.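 Rule for the calls: active = inhibition of at least 50% against any of four protein arginine deiminase enzymes; inactive = the rest.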

Columns and labels:
Assay in all cases: PAD isozyme probe labeling blockade – biochemical, fluorescence, gel-based ABPP, HTS hits, orthogonal assay for PAD4 inhibitor project, late-stage follow-up (AID 588487)
[1] = target: Protein-arginine deiminase type-1 (Homo sapiens) (UniProt Q9ULC6); conditions: recombinant PAD1-4, gel-based ABPP, RFA probe fluorescence; PAD1; at 10 µM; hits give high values
In short: (§1)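 Material: recombinant PAD1, PAD2, PAD3 or PAD4; Quantity: PAD enzyme 10 µM; Also added: RFA fluorescent probe at 1 µM; Dosing: one 10 µM dose per compound; Timing: 15 min compound pre-incubation plus 30 min probe step, 37 °C; Detection: in-gel fluorescence scan of probe-labeled PAD band after SDS-PAGE.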

[2] = target: Protein-arginine deiminase type-4 (Homo sapiens) (UniProt Q9UM07); conditions: recombinant PAD1-4, gel-based ABPP, RFA probe fluorescence; PAD4; at 10 µM; hits give high values
In short: as §1

[3] = target: Protein-arginine deiminase type-3 (Homo sapiens) (UniProt Q9ULW8); conditions: recombinant PAD1-4, gel-based ABPP, RFA probe fluorescence; PAD3; at 10 µM; hits give high values
In short: as §1

[4] = target: Protein-arginine deiminase type-2 (Homo sapiens) (UniProt Q9Y2J8); conditions: recombinant PAD1-4, gel-based ABPP, RFA probe fluorescence; PAD2; at 10 µM; hits give high values
In short: as §1

Chain of Protein-arginine deiminase type-2 (Homo sapiens) (Q9Y2J8 whole entry, looked up): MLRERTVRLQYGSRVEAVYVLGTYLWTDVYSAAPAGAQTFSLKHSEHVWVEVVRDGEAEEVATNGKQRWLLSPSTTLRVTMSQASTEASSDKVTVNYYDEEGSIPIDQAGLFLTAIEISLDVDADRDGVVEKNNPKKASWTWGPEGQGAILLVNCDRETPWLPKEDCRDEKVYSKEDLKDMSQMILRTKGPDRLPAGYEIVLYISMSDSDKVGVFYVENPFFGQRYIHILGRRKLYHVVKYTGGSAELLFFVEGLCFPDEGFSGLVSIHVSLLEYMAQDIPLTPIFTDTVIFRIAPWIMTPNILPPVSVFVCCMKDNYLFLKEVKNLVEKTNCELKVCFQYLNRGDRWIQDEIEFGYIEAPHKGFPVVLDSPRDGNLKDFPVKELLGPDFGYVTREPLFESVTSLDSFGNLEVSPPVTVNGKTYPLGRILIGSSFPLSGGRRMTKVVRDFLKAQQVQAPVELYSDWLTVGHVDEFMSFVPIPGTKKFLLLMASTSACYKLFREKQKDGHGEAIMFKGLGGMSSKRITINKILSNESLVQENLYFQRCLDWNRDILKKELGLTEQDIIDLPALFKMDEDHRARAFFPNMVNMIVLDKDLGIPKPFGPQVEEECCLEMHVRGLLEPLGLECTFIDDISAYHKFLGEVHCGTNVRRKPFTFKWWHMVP
Chain of Protein-arginine deiminase type-1 (Homo sapiens) (Q9ULC6 whole entry, looked up): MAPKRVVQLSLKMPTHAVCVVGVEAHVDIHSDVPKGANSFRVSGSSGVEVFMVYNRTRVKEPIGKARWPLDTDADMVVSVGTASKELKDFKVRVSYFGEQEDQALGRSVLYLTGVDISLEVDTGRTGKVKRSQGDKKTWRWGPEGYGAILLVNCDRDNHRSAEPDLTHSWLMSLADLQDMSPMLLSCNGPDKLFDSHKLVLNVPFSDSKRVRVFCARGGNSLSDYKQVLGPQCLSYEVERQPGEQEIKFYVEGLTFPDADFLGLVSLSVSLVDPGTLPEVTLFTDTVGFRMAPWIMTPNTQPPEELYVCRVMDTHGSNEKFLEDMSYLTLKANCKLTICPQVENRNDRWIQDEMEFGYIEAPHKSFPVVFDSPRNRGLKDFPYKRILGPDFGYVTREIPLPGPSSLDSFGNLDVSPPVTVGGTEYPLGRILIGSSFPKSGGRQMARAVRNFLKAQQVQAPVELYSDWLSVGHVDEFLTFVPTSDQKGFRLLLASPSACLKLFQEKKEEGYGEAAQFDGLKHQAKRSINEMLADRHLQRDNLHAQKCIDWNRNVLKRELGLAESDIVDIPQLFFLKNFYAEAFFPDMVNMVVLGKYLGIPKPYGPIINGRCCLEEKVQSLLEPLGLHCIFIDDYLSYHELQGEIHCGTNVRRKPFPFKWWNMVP
Chain of Protein-arginine deiminase type-4 (Homo sapiens) (Q9UM07 whole entry, looked up): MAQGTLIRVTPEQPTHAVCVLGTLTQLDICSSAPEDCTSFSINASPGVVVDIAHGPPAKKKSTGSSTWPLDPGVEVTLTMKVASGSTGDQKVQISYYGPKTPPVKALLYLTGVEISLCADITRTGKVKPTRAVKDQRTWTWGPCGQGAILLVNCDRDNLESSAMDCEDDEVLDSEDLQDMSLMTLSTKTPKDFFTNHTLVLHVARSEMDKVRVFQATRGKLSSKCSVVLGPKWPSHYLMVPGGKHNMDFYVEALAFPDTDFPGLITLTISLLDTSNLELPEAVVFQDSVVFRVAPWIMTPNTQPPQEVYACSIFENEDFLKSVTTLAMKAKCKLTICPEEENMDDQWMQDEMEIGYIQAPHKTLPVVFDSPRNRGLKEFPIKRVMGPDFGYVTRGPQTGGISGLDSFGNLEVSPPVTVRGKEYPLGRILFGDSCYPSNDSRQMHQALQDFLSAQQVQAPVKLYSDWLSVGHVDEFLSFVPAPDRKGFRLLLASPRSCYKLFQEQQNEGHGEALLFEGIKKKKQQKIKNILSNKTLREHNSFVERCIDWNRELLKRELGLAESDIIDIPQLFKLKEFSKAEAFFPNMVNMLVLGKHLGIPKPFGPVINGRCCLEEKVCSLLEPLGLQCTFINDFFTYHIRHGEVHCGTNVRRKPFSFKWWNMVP
Chain of Protein-arginine deiminase type-3 (Homo sapiens) (Q9ULW8 whole entry, looked up): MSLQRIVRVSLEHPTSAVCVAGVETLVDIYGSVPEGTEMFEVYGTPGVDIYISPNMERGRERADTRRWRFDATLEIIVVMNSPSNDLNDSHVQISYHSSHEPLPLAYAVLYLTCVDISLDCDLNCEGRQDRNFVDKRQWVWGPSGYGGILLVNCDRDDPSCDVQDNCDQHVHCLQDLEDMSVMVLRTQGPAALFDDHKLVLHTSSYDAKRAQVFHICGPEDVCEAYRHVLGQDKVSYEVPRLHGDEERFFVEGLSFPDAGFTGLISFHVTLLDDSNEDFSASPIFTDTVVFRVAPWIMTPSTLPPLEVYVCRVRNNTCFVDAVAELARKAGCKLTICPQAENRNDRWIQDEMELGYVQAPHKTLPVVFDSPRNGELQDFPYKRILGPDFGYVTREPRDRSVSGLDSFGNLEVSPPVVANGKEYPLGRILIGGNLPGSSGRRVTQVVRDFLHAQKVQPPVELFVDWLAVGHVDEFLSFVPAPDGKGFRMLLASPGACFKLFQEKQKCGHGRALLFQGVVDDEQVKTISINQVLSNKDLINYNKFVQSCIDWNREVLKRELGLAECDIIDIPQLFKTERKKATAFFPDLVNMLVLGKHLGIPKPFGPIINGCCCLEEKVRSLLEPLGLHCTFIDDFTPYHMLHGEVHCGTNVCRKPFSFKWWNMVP

Row | Structure (SMILES) | inhibition [1] | inhibition [2] | inhibition [3] | inhibition [4]
1 | Cc1cc(C)cc(NC(=S)/C(=C(\[O-])c2ccc(Cl)s2)[n+]2cccc(C)c2)c1 | -1% (inactive) | -8% (inactive) | 28% (inactive) | 50%
2 | CCOc1c(Br)cc(/C=C2\C(=O)N(CCC#N)N=C2C)cc1OC | 45% (inactive) | 52% | 15% (inactive) | 25% (inactive)
3 | CCC(=O)Oc1ccc(C(=O)Nc2cccc(C(=O)NC(C)(C)C)c2)cc1 | 34% (inactive) | 4% (inactive) | 40% (inactive) | 29% (inactive)
4 | COc1cccc(NC(=O)CN(C)C(=O)C23CC4CC(CC(Cl)(C4)C2)C3)c1 | 13% (inactive) | 60% | 13% (inactive) | 17% (inactive)
5 | O=C(O)CCC(=O)Nc1ccc(SSc2ccc(NC(=O)CCC(=O)O)cc2)cc1 | 35% (inactive) | 45% (inactive) | 34% (inactive) | 40% (inactive)
6 | CCOc1nc(Nc2ccc(OC)cc2OC)nc(OCC)n1 | 37% (inactive) | 20% (inactive) | 46% (inactive) | 62%
7 | CCOC(=O)N1CCC(c2cc(=O)n(-c3ccccc3)[nH]2)CC1 | 43% (inactive) | 30% (inactive) | 32% (inactive) | 14% (inactive)
8 | CCNC(=S)NNC(=O)c1csc(C)c1 | 2% (inactive) | 25% (inactive) | 14% (inactive) | -19% (inactive)
9 | Cc1cc(N(C)NC(=S)Nc2ccccc2)nc(C)n1 | 32% (inactive) | 5% (inactive) | 38% (inactive) | 58%

Continued, values first:

Row | inhibition [1] | inhibition [2] | inhibition [3] | inhibition [4] | Structure (SMILES)
10 | -5% (inactive) | 28% (inactive) | 32% (inactive) | 37% (inactive) | CC(=O)Nc1c2c3c(cccc3n(C)c1=O)C(=O)c1ccccc1-2
11 | 33% (inactive) | 41% (inactive) | -44% (inactive) | 62% | O=c1cc(-c2ccc(Cl)cc2)[nH][nH]1
12 | 3% (inactive) | -3% (inactive) | 36% (inactive) | 36% (inactive) | O=[N+]([O-])c1ccc2nc(-c3ccccc3)n(OCc3ccc(Cl)cc3)c2c1
13 | -8% (inactive) | 31% (inactive) | 11% (inactive) | 26% (inactive) | CCOc1ccccc1C(=O)NCC(=O)NCCCc1ccccc1
14 | 23% (inactive) | -61% (inactive) | 60% | 8% (inactive) | COC(=O)c1cc(C)nc(Sc2ccccc2N)n1
